# In the EternaBench riboswitch data:
# Legend:
# MS2 coat protein [1] = assay: apparent Kd, MS2 coat protein; higher = weaker binding; RNA-MaP array; tryptophan 2.4 mM where present
# In short: (§1)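 Designs on Illumina sequencing-chip clusters, transcribed by stalled E. coli RNA polymerase, were exposed to SNAP-549-labelled MS2 coat protein in doubling steps from 0.7 or 1.5 nM up to 3 µM, without and then with constant ligand. The buffer held 100 mM Tris-HCl pH 7.5, 80 mM KCl, 4 mM MgCl2, BSA, DTT, yeast tRNA and Tween-20. Apparent Kd values are medians of filtered per-cluster binding-curve fits to green signal normalised to red-channel RNA signal and control-cluster median Fmax.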
# MS2 coat protein [2] = assay: apparent Kd, MS2 coat protein; higher = weaker binding; RNA-MaP array; theophylline 2 mM where present
# In short: as §1
# [3] = designed as: ON switch for tryptophan, no ligand
# [4] = ligand present: tryptophan, designed as: ON switch for tryptophan
# [5] = designed as: OFF switch for tryptophan, no ligand
# [6] = ligand present: tryptophan, designed as: OFF switch for tryptophan
# [7] = designed as: ON switch for theophylline, no ligand
# [8] = ligand present: theophylline, designed as: ON switch for theophylline
# [9] = designed as: OFF switch for theophylline, no ligand
# [10] = ligand present: theophylline, designed as: OFF switch for theophylline
sequence,measurement,setting,value
AAAACAUGAGGAUCACCCAUGUACAUGGGUCGAGGACCGGUACGGCCGCCACUCGCCGCCCGCCCGCCCGCCACCUCUCCCGCCC,apparent Kd,MS2 coat protein [1]; [3],69.9 nM
same,apparent Kd,MS2 coat protein [1]; [4],66.2 nM
AACACAUGAGGAUCACCCAUGUCCAUGUACCGAGGACCGGUACGGCCGCCACUCGACAUGAGGAUCACCCAUGUUCCAUGUUGUC,apparent Kd,MS2 coat protein [1]; [3],108 nM
same,apparent Kd,MS2 coat protein [1]; [4],149 nM
AACGUCUUGUCGGCCGCCACUGUAUGGUGCGUGACAUGAAACAUGAGGAUCACCCAUGUAGCAUGCAGGACCGGGACAGUGCCAA,apparent Kd,MS2 coat protein [1]; [5],9.84 nM
same,apparent Kd,MS2 coat protein [1]; [6],17.8 nM
AAGACAUGAGGAUCACCCAUGUCGUCUACACGAGGACCGGUACGGCCGCCACUCGUUUGCCAAUGAGCGCAUGCGGCCUGGGUAU,apparent Kd,MS2 coat protein [1]; [5],13.3 nM
same,apparent Kd,MS2 coat protein [1]; [6],24.1 nM
AAUCAUGAAAACAUGACAUGAGGAUCACUCCGAGGACCGGUACGGCCGCCACUCGCGAGGAGGCACAUGAGGAUCACCCAUGUUA,apparent Kd,MS2 coat protein [1]; [3],69 nM
same,apparent Kd,MS2 coat protein [1]; [4],82.7 nM
AAUGAGUGGUGGUCAAACAUGGGUGAUCAACGAGGACCGGUACGGCCGCCACUCGAUAACAUGAGGAUCACCCAUGUAAUAAUAA,apparent Kd,MS2 coat protein [1]; [5],234 nM
same,apparent Kd,MS2 coat protein [1]; [6],202 nM
AAUGUAUGGCACAUGAGGAUCACCCAUGUGCGAGGACCGGUACGGCCGCCACUCGGUCCUGGGAUCUUAAUACUAUACAUUAAUG,apparent Kd,MS2 coat protein [1]; [5],10.9 nM
same,apparent Kd,MS2 coat protein [1]; [6],28.2 nM
ACAUGAGGAUCACCCAUGUCAUGAGGUUCACGAGGACCGGUACGGCCGCCACUCGACAUGAGGGUCACCCGUGAACGGAACACCC,apparent Kd,MS2 coat protein [1]; [3],14.8 nM
same,apparent Kd,MS2 coat protein [1]; [4],20 nM
ACAUGAGGAUCACCCAUGUUAAACAGGGUGCGAGGACCGGUACGGCCGCCACUCGGACAUUAUUACGAGUGAAUGGCAACGAUGU,apparent Kd,MS2 coat protein [1]; [5],15.8 nM
same,apparent Kd,MS2 coat protein [1]; [6],15.4 nM
ACAUUAGCCACGGCCGCCACUGCUUUAUGAUUAUAAGGAUUAAUGAACAUGAGGAUCACCCAUGUCAGGACCGGGUGCCUACCAU,apparent Kd,MS2 coat protein [1]; [3],29.8 nM
same,apparent Kd,MS2 coat protein [1]; [4],29.7 nM
ACGUUUUAGUCGGCCGCCACUGAUCUCAUGUUCAACAUGAGGAUCACCCAUGUACCUUUUUUUAUCAGGACCGGGACGUAAUAGA,apparent Kd,MS2 coat protein [1]; [3],329 nM
same,apparent Kd,MS2 coat protein [1]; [4],62.3 nM
ACUACAAAGUAGUAUAUACGAAAGUAUAGACGAGGACCGGUACGGCCGCCACUCGGUACCGGAAACACAUGAGGAUCACCCAUGU,apparent Kd,MS2 coat protein [1]; [5],20.6 nM
same,apparent Kd,MS2 coat protein [1]; [6],17.6 nM
AGAGCAUUGACGGCCGCCACUCAUGUCACAUGAGGAUCACCCAUGUGAUGGGUGAUAGCCCGGUUGAGGACCGGGUCAAUGCUCA,apparent Kd,MS2 coat protein [1]; [3],18.8 nM
same,apparent Kd,MS2 coat protein [1]; [4],19.4 nM
AGAGCAUUGACGGCCGCCACUCGUGUCACAUGAGGAUCACCCAUGUGACGGGUGAUCGCCCGGUUGAGGACCGGGUCAAUGCUCA,apparent Kd,MS2 coat protein [1]; [3],9.69 nM
same,apparent Kd,MS2 coat protein [1]; [4],11.4 nM
AGAUGAGUCACGGCCGCCACUCUUAUCAGGAUCACCCAUGGUUGACAUGAGGAUCACCCAUGUAUGAGGACCGGGUGAUGAGCAU,apparent Kd,MS2 coat protein [1]; [5],12.2 nM
same,apparent Kd,MS2 coat protein [1]; [6],15.6 nM
GAGACAUGAGGAUCACCCAUGUUAGAUGAUACCAGUUAGAGAAGGAGCCCUUGGCAGCGUAAAUCUAGAGCCUAUGACGACAUGU,apparent Kd,MS2 coat protein [2]; [7],13.4 nM
same,apparent Kd,MS2 coat protein [2]; [8],14.2 nM
GAGCUGAUGUAGAGAUUUUAUUUCUGAGAUACCAGUACAGAAAUGUACCCUUGGCAGCUCAGCUUUACAUGAGGAUCACCCAUGU,apparent Kd,MS2 coat protein [2]; [9],17.2 nM
same,apparent Kd,MS2 coat protein [2]; [10],22.1 nM
GAGCUGAUGUAGAGCUAAUAUAAGAGAGAUACCAGUACAGAAAUGUACCCUUGGCAGCUCAACUUUACAUGAGGAUCACCCAUGU,apparent Kd,MS2 coat protein [2]; [9],13.9 nM
same,apparent Kd,MS2 coat protein [2]; [10],16.9 nM
GAUGAACUAUAUGAUACCAGACAACAUGAGGAUCACCCAUGUGAUUGUCGUCCUCUGCCUGUCCCUUGGCAGCGUAUAGUUUAUC,apparent Kd,MS2 coat protein [2]; [9],33.8 nM
same,apparent Kd,MS2 coat protein [2]; [10],229 nM
GAUGAUAUUGCAGAUACCAGACACAUGAGGAUCACCCAUGUCGCUGAGAUGCUGGAUCGUGUCCCUUGGCAGCUGCGAUAUCAUC,apparent Kd,MS2 coat protein [2]; [9],55.1 nM
same,apparent Kd,MS2 coat protein [2]; [10],402 nM
GGAAGCAGGACUGAUACCAGUCCAGCGAAUCAUACGACGCAACAUGAGGAUCACCCAUGUGACCCUUGGCAGCAGACUGCUACCG,apparent Kd,MS2 coat protein [2]; [7],31.5 nM
same,apparent Kd,MS2 coat protein [2]; [8],13.7 nM
GGAUAGAUAGGAGAUACCAGAUACAUCAACAUGAGGAUCACCCAUGUGUCUGCACUAAGUGUCCCUUGGCAGCUCGGAGAUCUGA,apparent Kd,MS2 coat protein [2]; [7],32.3 nM
same,apparent Kd,MS2 coat protein [2]; [8],20.5 nM
GGGAAUGAACGUGAUACCAGAGAUCCGGUCUCCGUCAAUAUACAUGAGGAUCACCCAUGUCUCCCUUGGCAGCACCGUCAUCGGG,apparent Kd,MS2 coat protein [2]; [9],14.8 nM
same,apparent Kd,MS2 coat protein [2]; [10],23.4 nM
GGUGAUCCGUAUCACCGGAUCAUCGGUGAUACCAGCAUCGAAAGAUGCCCUUGGCAGCACCAACAUGAGGAUCACCCAUGUAAUA,apparent Kd,MS2 coat protein [2]; [7],120 nM
same,apparent Kd,MS2 coat protein [2]; [8],25.9 nM
GGUGGGACUUGUGAUACCAGCCCAAUUCGAAUCGAAUUGCACAUGAGGAUCACCCAUGUCGGCCCUUGGCAGCAUGAGUAUUUAU,apparent Kd,MS2 coat protein [2]; [7],312 nM
same,apparent Kd,MS2 coat protein [2]; [8],16.8 nM
GUAUGGAAACAUACUAGGGUAUCAUGAGAUACCAGUACAGAAAUGUACCCUUGGCAGCUCUAGCAUACAUGAGGAUCACCCAUGU,apparent Kd,MS2 coat protein [2]; [9],14 nM
same,apparent Kd,MS2 coat protein [2]; [10],22.9 nM
UAAAAUAAUAAUGAUACCAGCCCUCCCUCCCGGGACAUGAGGAUCACCCAUGUCUCUCCCGGCCCUUGGCAGCAUAAAUAAUAAU,apparent Kd,MS2 coat protein [2]; [7],11.1 nM
same,apparent Kd,MS2 coat protein [2]; [8],14.2 nM
UAAAUAUUACUGGGUAAGGUAUAAAUAGAUACCAGCCAGAUAACUGGCCCUUGGCAGCUAAACAUGAGGAUCACCCAUGUAUAAU,apparent Kd,MS2 coat protein [2]; [7],37 nM
same,apparent Kd,MS2 coat protein [2]; [8],116 nM
UAUAUAGUGAUGGAUACCAGCAGAGAAAACGUUUAUCCUAACAUGAGGAUCACCCAUGUAUGCCCUUGGCAGCUGUUGUUAUAUA,apparent Kd,MS2 coat protein [2]; [9],20.1 nM
same,apparent Kd,MS2 coat protein [2]; [10],28 nM
UAUAUAUAGAUGGAUACCAGCAGAGAAAACGUUUAUCCUAACAUGAGGAUCACCCAUGUAUGCCCUUGGCAGCUGUUUAUAUAUA,apparent Kd,MS2 coat protein [2]; [9],24.4 nM
same,apparent Kd,MS2 coat protein [2]; [10],31.6 nM
UAUUUGGUGCGCGAGUGUUGGAUAAUUGAUACCAGUGAAGAAGAGCGCCCUUGGCAGCGAAUCCUAACAUGAGGAUCACCCAUGU,apparent Kd,MS2 coat protein [2]; [7],39.2 nM
same,apparent Kd,MS2 coat protein [2]; [8],48.7 nM
UCGCACAUGAGGAUCACCCAUGUACUAGAUACCAGUGACGCGGUGCACCCUUGGCAGCUGGUGCUGAGUGAUGGUUCCCUCGGCA,apparent Kd,MS2 coat protein [2]; [9],119 nM
same,apparent Kd,MS2 coat protein [2]; [10],143 nM
UCUCGGUCUUUCUUUCUCCGAGAAUAUGAUACCAGUUAGUUUUAUGGCCCUUGGCAGCAUAGAACAUGAGGAUCACCCAUGUGUU,apparent Kd,MS2 coat protein [2]; [7],94.2 nM
same,apparent Kd,MS2 coat protein [2]; [8],108 nM
UCUGGGUGCGCAAGGACCUGGAGUUGCGAUACCAGCACGGUAACGUGCCCUUGGCAGCGCACAUGAGGAUCACCCAUGUGGUGUU,apparent Kd,MS2 coat protein [2]; [9],310 nM
same,apparent Kd,MS2 coat protein [2]; [10],388 nM
UCUUUCUUUGUAGAUACCAGCGUGUUAUCUUUCUUUUGACAUGAGGAUCACCCAUGUAUAUGCCCUUGGCAGCUACAUAUUCUUU,apparent Kd,MS2 coat protein [2]; [7],18.5 nM
same,apparent Kd,MS2 coat protein [2]; [8],14.2 nM
UGACAUUGCUCAGAUACCAGACAUGAGGAUCACCCAUGUACCAAGAAAACGUACAUAAAUGUCCCUUGGCAGCUGAGCAAUGUCU,apparent Kd,MS2 coat protein [2]; [9],524 nM
same,apparent Kd,MS2 coat protein [2]; [10],713 nM
UGUUUGGUGCGCGAGUGUUGGAUAAAUGAUACCAGUGUAGAUGUACGCCCUUGGCAGCGUAUCCGAACAUGAGGAUCACCCAUGU,apparent Kd,MS2 coat protein [2]; [7],37.7 nM
same,apparent Kd,MS2 coat protein [2]; [8],67.2 nM
UGUUUGGUGCGCGAGUGUUGGAUAAUUGAUACCAGUGUAGAUGUACGCCCUUGGCAGCGAAUCCGAACAUGAGGAUCACCCAUGU,apparent Kd,MS2 coat protein [2]; [7],32.5 nM
same,apparent Kd,MS2 coat protein [2]; [8],87.2 nM
UUAAAUGUGACGGAUACCAGCGUGUUGUAGAACAUGAGGAUCACCCAUGUAGUGAUCGAGCGCCCUUGGCAGCUGGUAUGUUUGA,apparent Kd,MS2 coat protein [2]; [7],180 nM
same,apparent Kd,MS2 coat protein [2]; [8],532 nM
UUAGAUAUGACAGAUACCAGCGUGUUGUAGAACAUGAGGAUCACCCAUGUAGUGAUCGAGCGCCCUUGGCAGCUGGUGUGUUUGG,apparent Kd,MS2 coat protein [2]; [7],149 nM
same,apparent Kd,MS2 coat protein [2]; [8],440 nM
